Data on 24 compounds can be found in ChEMBL document CHEMBL4425109, “Optimization of Cyclic Plasmin Inhibitors: From Benzamidines to Benzylamines” (J Med Chem, 2016).

The structures appear in SMILES notation.

Experiment [1] deals with T1, Plasminogen (Homo sapiens, UniProt P00747). The experiment in a line: Inhibition of human plasmin using Mes-DSer(Bzl)-Phe-Arg-AMC as substrate by Dixon plot analysis.
Target sequence in this assay (P00747 97-580 limits assumed): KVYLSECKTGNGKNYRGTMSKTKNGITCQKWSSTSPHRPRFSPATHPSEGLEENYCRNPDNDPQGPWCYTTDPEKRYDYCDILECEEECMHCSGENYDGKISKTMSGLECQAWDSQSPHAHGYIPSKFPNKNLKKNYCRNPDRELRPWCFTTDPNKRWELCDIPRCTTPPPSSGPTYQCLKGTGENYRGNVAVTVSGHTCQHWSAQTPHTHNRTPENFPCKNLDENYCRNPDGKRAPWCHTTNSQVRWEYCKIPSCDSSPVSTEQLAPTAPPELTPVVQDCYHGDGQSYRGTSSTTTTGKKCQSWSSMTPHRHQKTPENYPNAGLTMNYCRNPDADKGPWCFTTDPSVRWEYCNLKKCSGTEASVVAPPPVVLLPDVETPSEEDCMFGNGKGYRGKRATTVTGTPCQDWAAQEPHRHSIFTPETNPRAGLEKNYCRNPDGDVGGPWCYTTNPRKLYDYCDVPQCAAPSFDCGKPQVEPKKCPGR
Target sequence in this assay (P00747 581-810 limits assumed): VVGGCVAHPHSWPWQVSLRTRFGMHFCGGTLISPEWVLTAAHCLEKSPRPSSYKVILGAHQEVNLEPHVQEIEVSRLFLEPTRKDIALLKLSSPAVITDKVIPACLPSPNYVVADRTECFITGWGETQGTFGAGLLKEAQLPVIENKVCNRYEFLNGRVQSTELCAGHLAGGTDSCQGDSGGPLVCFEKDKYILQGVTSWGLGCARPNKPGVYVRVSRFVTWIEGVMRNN
The target in a further experiment is Trypsin (Sus scrofa, UniProt P00761). As to the kind of experiment: Inhibition of porcine trypsin using Mes-DArg-Gly-Arg-AMC as substrate by Dixon plot analysis. An outline of the steps: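 Porcine trypsin, 30 pM final, with substrate Mes-DArg-Gly-Arg-AMC (KM 8.3 μM). Buffer was 50 mM Tris·HCl pH 8.0 containing 154 mM NaCl, at room temperature. Reaction was started by enzyme and fluorescence read at ex 355 / em 460 nm. Ki was obtained from Dixon plots, mean of at least two measurements.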

For another experiment, the target named is Prothrombin (Bos taurus, UniProt P00735). As to the kind of experiment: Inhibition of bovine thrombin using Tos-Gly-Pro-Arg-AMC as substrate by Dixon plot analysis. The essentials:
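Bovine thrombin at 31 pM in assay, KM 5.4 μM for the substrate. Run at room temperature in 50 mM Tris·HCl pH 8.0 with 154 mM NaCl. Fluorescence read at ex 355 / em 460 nm, reaction started by enzyme addition. Ki from Dixon plots, average of at least two measurements.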

In a further experiment the target is Plasma kallikrein (Homo sapiens, UniProt P03952). As to the kind of experiment: Inhibition of human plasma kallikrein using Mes-DArg-Pro-Arg-AMC as substrate by Dixon plot analysis. The essentials:
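Human plasma kallikrein (112 pM final) was assayed at room temperature in Tris·HCl 50 mM pH 8.0 with NaCl 154 mM. Mes-DArg-Pro-Arg-AMC served as substrate (KM 39 μM). Fluorescence was read at ex 355 / em 460 nm, with reactions started by enzyme.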

In another experiment the target is Coagulation factor X (Homo sapiens, UniProt P00742). The experiment in a line: Inhibition of human f10a using Mes-DArg-Pro-Arg-AMC as substrate by Dixon plot analysis. The essentials:
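Human factor Xa, 97 pM in assay, in 50 mM Tris·HCl pH 8.0 with 154 mM NaCl at room temperature. Fluorogenic substrate Mes-DArg-Pro-Arg-AMC (KM 28 μM), read at ex 355 / em 460 nm after starting with enzyme. Ki was taken from Dixon plots and averaged over at least two measurements.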

The target of experiment [2] is Vitamin K-dependent protein C (Homo sapiens, UniProt P04070). The experiment in a line: Inhibition of human activated Protein C using Mes-DArg-Pro-Arg-AMC as substrate by Dixon plot analysis. An outline of the steps: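 Human aPC, 293 pM final. Run at room temperature in 50 mM Tris·HCl pH 8.0 with 154 mM NaCl. Substrate Mes-DArg-Pro-Arg-AMC, KM 26 μM. Fluorescence was read at ex 355 / em 460 nm, with reaction started by enzyme. Ki came from Dixon plots, mean of at least two measurements.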

The next experiment relates to Plasma. The experiment in a line: Antifibrinolytic activity in human plasma assessed as inhibition of tPA-induced plasmin formation after 40 mins. It counts as functional, cell-free. The essentials:
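Citrated human plasma at 37 °C with CaCl2 (12.5 mM in assay), tissue factor (stock 1/500 in assay) and tPA (12.3 nM in assay). Inhibitor dilutions, from 10 mM DMSO stocks diluted in 0.9% NaCl, were preincubated 5 min at 37 °C with these reagents, then started with prewarmed plasma. OD405 was read over 40 min.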

Experiment [3] has as its target T1, Plasminogen. The experiment in a line: Binding affinity to human plasmin assessed as slow binding constant in presence of Mes-DArg-Phe-Arg-AMC after 20 mins by Dixon plot analysis.
Target sequence in this assay (P00747 97-580 limits assumed): as the sequence (P00747 97-580 limits assumed) above
Target sequence in this assay (P00747 581-810 limits assumed): as the sequence (P00747 581-810 limits assumed) above
The target of experiment [4] is T1, Plasminogen. As to the kind of experiment: Inhibition of human plasmin.
Target sequence in this assay (P00747 whole entry, looked up): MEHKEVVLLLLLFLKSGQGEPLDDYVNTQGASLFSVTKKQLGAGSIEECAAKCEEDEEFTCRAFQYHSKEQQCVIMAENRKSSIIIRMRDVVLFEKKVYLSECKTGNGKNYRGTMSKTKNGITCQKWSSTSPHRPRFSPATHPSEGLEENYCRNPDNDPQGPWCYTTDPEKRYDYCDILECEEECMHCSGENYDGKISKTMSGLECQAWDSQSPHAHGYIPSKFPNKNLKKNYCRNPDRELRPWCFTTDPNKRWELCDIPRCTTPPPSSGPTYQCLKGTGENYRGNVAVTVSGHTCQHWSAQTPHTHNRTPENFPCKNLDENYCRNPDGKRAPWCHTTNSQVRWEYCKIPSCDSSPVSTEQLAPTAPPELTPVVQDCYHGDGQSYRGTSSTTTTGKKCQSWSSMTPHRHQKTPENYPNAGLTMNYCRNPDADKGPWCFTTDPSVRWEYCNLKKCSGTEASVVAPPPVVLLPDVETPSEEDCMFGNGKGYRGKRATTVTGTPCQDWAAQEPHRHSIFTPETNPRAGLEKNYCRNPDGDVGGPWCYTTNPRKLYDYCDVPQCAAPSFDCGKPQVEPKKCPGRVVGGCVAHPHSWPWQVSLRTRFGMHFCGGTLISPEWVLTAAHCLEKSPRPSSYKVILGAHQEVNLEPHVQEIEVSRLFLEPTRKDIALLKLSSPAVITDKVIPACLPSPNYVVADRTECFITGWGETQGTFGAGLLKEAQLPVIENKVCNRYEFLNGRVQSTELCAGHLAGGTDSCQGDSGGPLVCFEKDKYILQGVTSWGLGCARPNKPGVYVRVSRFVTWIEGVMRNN

Chain of Coagulation factor X (P00742 41-179 limits assumed): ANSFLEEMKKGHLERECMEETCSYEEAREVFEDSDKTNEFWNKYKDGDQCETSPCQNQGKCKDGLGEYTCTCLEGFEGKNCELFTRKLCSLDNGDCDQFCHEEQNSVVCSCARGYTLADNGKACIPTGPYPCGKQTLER
Chain of Coagulation factor X (P00742 235-488 limits assumed): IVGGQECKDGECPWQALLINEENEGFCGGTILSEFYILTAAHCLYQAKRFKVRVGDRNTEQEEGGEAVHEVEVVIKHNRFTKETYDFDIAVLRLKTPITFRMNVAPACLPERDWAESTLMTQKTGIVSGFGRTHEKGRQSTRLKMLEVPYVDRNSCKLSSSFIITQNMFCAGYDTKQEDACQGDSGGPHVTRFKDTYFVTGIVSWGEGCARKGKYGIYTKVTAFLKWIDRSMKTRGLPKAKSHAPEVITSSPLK
Chain of Vitamin K-dependent protein C (P04070 43-197 limits assumed): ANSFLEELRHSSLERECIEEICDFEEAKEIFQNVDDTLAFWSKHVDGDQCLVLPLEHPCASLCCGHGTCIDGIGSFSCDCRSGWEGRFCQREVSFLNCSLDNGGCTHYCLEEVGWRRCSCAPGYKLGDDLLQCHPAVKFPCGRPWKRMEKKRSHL
Chain of Vitamin K-dependent protein C (P04070 212-461 limits assumed): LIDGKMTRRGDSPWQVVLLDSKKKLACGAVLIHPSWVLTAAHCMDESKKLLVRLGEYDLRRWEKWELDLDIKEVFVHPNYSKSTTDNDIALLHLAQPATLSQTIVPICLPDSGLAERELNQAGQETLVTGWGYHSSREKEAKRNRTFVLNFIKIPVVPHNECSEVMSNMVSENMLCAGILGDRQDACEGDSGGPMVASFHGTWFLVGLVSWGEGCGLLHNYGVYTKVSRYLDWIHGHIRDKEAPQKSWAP
Chain of Trypsin (P00761 whole entry): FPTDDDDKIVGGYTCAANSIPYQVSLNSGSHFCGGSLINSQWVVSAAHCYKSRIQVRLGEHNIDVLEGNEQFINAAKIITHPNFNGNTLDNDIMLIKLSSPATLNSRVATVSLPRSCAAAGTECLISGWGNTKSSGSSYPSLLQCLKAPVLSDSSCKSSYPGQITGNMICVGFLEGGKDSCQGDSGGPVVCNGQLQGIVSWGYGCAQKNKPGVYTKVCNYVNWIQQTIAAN
Chain of Plasma kallikrein (P03952 20-390 limits assumed): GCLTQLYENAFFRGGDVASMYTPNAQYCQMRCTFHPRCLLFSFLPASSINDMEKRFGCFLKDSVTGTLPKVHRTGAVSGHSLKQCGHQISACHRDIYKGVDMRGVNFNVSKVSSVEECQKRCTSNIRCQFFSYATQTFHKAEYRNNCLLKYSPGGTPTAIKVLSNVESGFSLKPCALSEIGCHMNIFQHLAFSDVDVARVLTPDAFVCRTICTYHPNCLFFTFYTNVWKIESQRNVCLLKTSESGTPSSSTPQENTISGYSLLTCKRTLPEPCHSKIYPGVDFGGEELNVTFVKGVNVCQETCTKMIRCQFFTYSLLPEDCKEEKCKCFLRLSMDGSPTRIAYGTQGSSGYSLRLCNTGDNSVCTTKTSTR
Chain of Plasma kallikrein (P03952 391-638 limits assumed): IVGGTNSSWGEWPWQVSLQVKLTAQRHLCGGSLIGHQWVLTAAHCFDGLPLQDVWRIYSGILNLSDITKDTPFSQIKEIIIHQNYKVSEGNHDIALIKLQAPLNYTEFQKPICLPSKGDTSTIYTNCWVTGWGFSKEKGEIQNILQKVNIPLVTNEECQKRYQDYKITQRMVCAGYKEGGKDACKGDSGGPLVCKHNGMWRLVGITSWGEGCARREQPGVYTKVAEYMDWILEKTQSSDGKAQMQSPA

On to `N=C(N)c1ccc(CNC(=O)[C@@H]2Cc3ccc(cc3)NC(=O)CCN3CCN(CCC(=O)Nc4ccc(cc4)C[C@@H](NC(=O)CCc4ccccc4)C(=O)N2)CC3)cc1`, for which the Ki – broadly, a dissociation constant, usually derived from enzyme kinetics or from competition with a known ligand – on Plasminogen [1] is 3.93 nM; at Trypsin it was 0.757 µM; on Prothrombin, 0.199 µM; at Plasma kallikrein it was 7.41 µM; at Coagulation factor X, 16.1 µM; in [2], 28 µM.
Compound `N=C(N)c1ccc(CNC(=O)[C@@H]2Cc3ccc(cc3)NC(=O)CCN3CCN(CCC(=O)Nc4ccc(cc4)C[C@@H](N)C(=O)N2)CC3)cc1` had an inhibitory constant (Ki) in [2] of 106 µM.
Consider `NCc1ccc(CNC(=O)[C@@H]2Cc3ccc(cc3)NC(=O)CCN3CCN(CCC(=O)Nc4ccc(cc4)C[C@@H](NS(=O)(=O)NC4CCCCC4)C(=O)N2)CC3)cc1`, for which the inhibitory constant (Ki) at Plasminogen [1] was 0.52 nM; on Trypsin it was 0.351 µM; on Prothrombin, 7.13 µM; on Plasma kallikrein it was 43.2 µM; at Coagulation factor X it was more than 100 µM; in [2], more than 100 µM. The Ki on Plasminogen [3] came out at 0.00043 µM. For the same compound, the IC50 (commonly the concentration needed to halve the response being measured) in the experiment with Plasma amounted to 0.1 µM.
On to `CC(C)(C)OC[C@@H](NS(=O)(=O)c1ccccc1)C(=O)NCC(=O)NCc1ccc(C(=N)N)cc1`, for which, at Plasminogen [4], affinity was put at a Ki of 24 µM.
On to `N=C(N)c1ccc(CNC(=O)[C@@H]2Cc3ccc(cc3)NC(=O)CN3CCN(CC3)CC(=O)Nc3ccc(cc3)C[C@@H](N)C(=O)N2)cc1`, for which the Ki at Plasminogen [1] worked out at 66.3 nM; on Prothrombin, 173 µM; at Plasma kallikrein, 9.09 µM; at Coagulation factor X, 114 µM; in experiment [2], 130 µM.
Regarding `N=C(N)c1ccc(CNC(=O)[C@@H]2Cc3ccc(cc3)NC(=O)CCN3CCN(CCC(=O)Nc4ccc(cc4)C[C@@H](NC(=O)CCCc4ccccc4)C(=O)N2)CC3)cc1`, the Ki on Plasminogen [1] was determined as 22.7 nM; on Trypsin it was 1 µM; on Prothrombin, 0.712 µM; at Plasma kallikrein, 10.5 µM; on Coagulation factor X it was 11.5 µM; in experiment [2] it was 39.7 µM.
Take `N=C(N)c1ccc(CNC(=O)[C@@H]2Cc3ccc(cc3)NC(=O)CN3CCN(CC3)CC(=O)Nc3ccc(cc3)C[C@@H](NS(=O)(=O)c3ccccc3)C(=O)N2)cc1`: the inhibition constant Ki is 0.51 nM at Plasminogen [1]; 0.501 µM on Trypsin; 20.7 µM at Prothrombin; 0.54 µM on Plasma kallikrein; more than 15 µM on Coagulation factor X; more than 30 µM in [2].
On to `CC(C)(C)OC(=O)N[C@@H]1Cc2ccc(cc2)NC(=O)CCN2CCN(CCC(=O)Nc3ccc(cc3)C[C@@H](C(=O)NCc3ccc(CN)cc3)NC1=O)CC2`, for which the Ki was 19.7 nM at Plasminogen [1]; 3.15 µM at Trypsin; 15.6 µM on Prothrombin; more than 100 µM on Plasma kallikrein; more than 100 µM on Coagulation factor X; more than 100 µM in [2].
Turning to `NCCCCNC(=O)[C@@H]1Cc2ccc(cc2)NC(=O)CCN2CCN(CCC(=O)Nc3ccc(cc3)C[C@@H](NS(=O)(=O)NC3CCCCC3)C(=O)N1)CC2`, the Ki on Plasminogen [1] came to 50.6 nM; at Trypsin it was 6.2 µM; on Prothrombin, 21.9 µM; on Plasma kallikrein it was 64.4 µM; at Coagulation factor X, 39.5 µM; in experiment [2], 85.9 µM.
For `COC(=O)N[C@@H]1Cc2ccc(cc2)NC(=O)CCN2CCN(CCC(=O)Nc3ccc(cc3)C[C@@H](C(=O)NCc3ccc(C(=N)N)cc3)NC1=O)CC2`, the inhibition constant Ki at Plasminogen [1] came to 0.77 nM; at Trypsin, 0.109 µM; on Prothrombin, 15.3 µM; at Plasma kallikrein, 7.25 µM; on Coagulation factor X, 50.7 µM; in experiment [2], 51.5 µM. Moreover, on Plasminogen [3], the Ki came out at 0.00085 µM.
With `N=C(N)c1ccc(CNC(=O)[C@@H]2Cc3ccc(cc3)NC(=O)CCN3CCN(CCC(=O)Nc4ccc(cc4)C[C@@H](NS(=O)(=O)c4ccccc4)C(=O)N2)CC3)cc1`, the inhibitory constant (Ki) on Plasminogen [1] was 0.07 nM; at Trypsin it was 0.062 µM; on Prothrombin, 42.7 µM; on Plasma kallikrein, 0.8 µM; at Coagulation factor X, more than 13 µM; in [2], more than 13 µM.
Consider `N=C(N)c1ccc(CNC(=O)[C@@H]2Cc3ccc(cc3)NC(=O)CN3CCN(CC3)CC(=O)Nc3ccc(cc3)C[C@@H](NC(=O)CCc3ccccc3)C(=O)N2)cc1`, for which the Ki is 61.1 nM on Plasminogen [1]; 1.43 µM on Trypsin; 8.79 µM at Prothrombin; 8.25 µM at Plasma kallikrein; 20.6 µM on Coagulation factor X; 42 µM in experiment [2].
With `N=C(N)NCCCCNC(=O)[C@@H]1Cc2ccc(cc2)NC(=O)CCN2CCN(CCC(=O)Nc3ccc(cc3)C[C@@H](NS(=O)(=O)NC3CCCCC3)C(=O)N1)CC2`, the Ki at Plasminogen [1] stood at 3.7 nM; on Trypsin it was 0.59 µM; at Prothrombin it was 1.71 µM; on Plasma kallikrein it was 10.4 µM; at Coagulation factor X, 28.9 µM; in experiment [2], 49.3 µM.
For the compound `N=C(N)c1ccc(CNC(=O)[C@@H]2Cc3ccc(cc3)NC(=O)CCN3CCN(CCC(=O)Nc4ccc(cc4)C[C@@H](NS(=O)(=O)NC4CCCCC4)C(=O)N2)CC3)cc1`, the Ki was determined as 0.13 nM at Plasminogen [1], 0.021 µM at Trypsin, 17 µM in experiment [2] and 0.00015 µM on Plasminogen [3]. The IC50 with Plasma was 0.055 µM.
In experiment [2], `CN(C)S(=O)(=O)N[C@@H]1Cc2ccc(cc2)NC(=O)CN2CCN(CC2)CC(=O)Nc2ccc(cc2)C[C@@H](C(=O)NCc2ccc(C(=N)N)cc2)NC1=O` gave a Ki of 74.7 µM.
As to `CCCCS(=O)(=O)N[C@@H]1Cc2ccc(cc2)NC(=O)CCN2CCN(CCC(=O)Nc3ccc(cc3)C[C@@H](C(=O)NCc3ccc(C(=N)N)cc3)NC1=O)CC2`, the inhibitory constant (Ki) is 0.45 nM at Plasminogen [1]; 0.0137 µM on Trypsin; 14.1 µM at Prothrombin; 0.701 µM at Plasma kallikrein; 34.4 µM on Coagulation factor X; 4.28 µM in experiment [2].
For `N=C(N)c1ccc(CNC(=O)[C@@H]2Cc3ccc(cc3)NC(=O)CN3CCN(CC3)CC(=O)Nc3ccc(cc3)C[C@@H](NC(=O)OCc3ccccc3)C(=O)N2)cc1`, the inhibitory constant (Ki) at Plasminogen [1] is 5.2 nM; in [2], 93.4 µM.
As for `NCc1ccc(CNC(=O)[C@@H]2Cc3ccc(cc3)NC(=O)CCN3CCN(CCC(=O)Nc4ccc(cc4)C[C@@H](NS(=O)(=O)Cc4ccccc4)C(=O)N2)CC3)cc1`, the Ki is 1.2 nM on Plasminogen [1], 0.156 µM at Trypsin and 32 µM in experiment [2].
Regarding `N=C(N)c1ccc(CNC(=O)[C@@H]2Cc3ccc(cc3)NC(=O)CN3CCN(CC3)CC(=O)Nc3ccc(cc3)C[C@@H](NS(=O)(=O)NC3CCCCC3)C(=O)N2)cc1`, the inhibitory constant (Ki) was 0.136 µM at Trypsin, 15.8 µM at Prothrombin, more than 30 µM in experiment [2] and 0.00042 µM at Plasminogen [3]. The half-maximal inhibitory concentration (IC50) in the experiment with Plasma is 0.053 µM.
Turning to `N=C(N)c1ccc(CNC(=O)[C@@H]2Cc3ccc(cc3)NC(=O)CCN3CCN(CCC(=O)Nc4ccc(cc4)C[C@@H](NC(=O)Cc4ccccc4)C(=O)N2)CC3)cc1`, the affinity in [2], expressed as Ki, was 96.5 µM.
Take `N=C(N)c1ccc(CNC(=O)[C@@H]2Cc3ccc(cc3)NC(=O)CN3CCN(CC3)CC(=O)Nc3ccc(cc3)C[C@@H](NC(=O)Cc3ccccc3)C(=O)N2)cc1`: the Ki on Plasminogen [1] is 81.3 nM; on Prothrombin it was 72.2 µM; at Plasma kallikrein, 7.27 µM; at Coagulation factor X it was 202 µM; in experiment [2], 212 µM.
Regarding `N=C(N)c1ccc(CNC(=O)[C@@H]2Cc3ccc(cc3)NC(=O)CCN3CCN(CCC(=O)Nc4ccc(cc4)C[C@@H](NC=O)C(=O)N2)CC3)cc1`, the Ki was 2.69 nM at Plasminogen [1]; 0.561 µM at Trypsin; more than 100 µM on Prothrombin; 3.87 µM at Plasma kallikrein; more than 100 µM at Coagulation factor X; 62.9 µM in experiment [2].
Regarding `N=C(N)c1ccc(CNC(=O)[C@@H]2Cc3ccc(cc3)NC(=O)CCN3CCN(CCC(=O)Nc4ccc(cc4)C[C@@H](NC(=O)OCc4ccccc4)C(=O)N2)CC3)cc1`, the Ki came to 0.103 µM at Trypsin and 46.5 µM in experiment [2].
Consider `N=C(N)c1ccc(CNC(=O)[C@@H]2Cc3ccc(cc3)NC(=O)CN3CCN(CC3)CC(=O)Nc3ccc(cc3)C[C@@H](NC(=O)CCCc3ccccc3)C(=O)N2)cc1`, for which the Ki at Plasminogen [1] was 75.3 nM; at Trypsin, 1.9 µM; on Prothrombin it was 8.78 µM; on Plasma kallikrein it was 12.6 µM; on Coagulation factor X, 20.5 µM; in [2] it was 47.1 µM.
